Results: ChEMBL document CHEMBL1165887, “Structure-activity relationships of monomeric C2-aryl pyrrolo[2,1-c][1,4]benzodiazepine (PBD) antitumor agents” (J Med Chem, 2010)
Calls of active or inactive are those of the source. No cut-off for these calls is given here.

Legend:
K562 = assay: Cytotoxicity against human K562 cells after 96 hrs by alamar blue assay; assay type: functional, cell-based; settings: K562, 96 h
Procedure, shortened: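 K562 cells kept in RPMI with 10% fetal calf serum and 2 mM glutamine, seeded at 10⁴ cells/mL. Compounds serially diluted in DMSO and added in triplicate; exposure 96 h at 37 °C, 5% CO₂. Alamar Blue (1 μM final) then added for a further 4 h; read by fluorescence emission at 580-620 nm.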

[1] = Growth inhibition of human NCI60 cells after 48 hrs by SRB assay; assay type: functional; settings: NCI60, 48 h; for CC50: read-out: LC50 (the source's name)
Calf thymus DNA [2] = assay: Binding affinity to calf thymus DNA assessed as change in melting temperature after 4 hrs; assay type: nucleic-acid assay; settings: Bos taurus
Procedure, shortened: (§1)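 Calf thymus DNA at a fixed 100 μM (DNAp, 50 μM bp) in pH 7.00 buffer of 10 mM NaH₂PO₄/Na₂HPO₄ and 1 mM Na₂EDTA, 1:5 ligand/DNAp ratio, DMSO ≤0.3% v/v. Mixture kept at 37 °C for the stated time, then melted while absorbance at 260 nm was monitored. Tm taken at the midpoint of the normalized profile; ΔTm = Tm(DNA+ligand) − Tm(DNA), corrected for DMSO; mean of at least three runs.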

Calf thymus DNA [3] = assay: Binding affinity to calf thymus DNA assessed as change in melting temperature after 18 hrs; assay type: nucleic-acid assay; settings: Bos taurus; procedure, shortened: as §1
Mus musculus = assay: Toxicity in human HCT116 xenografter nu/nu BALB/c mouse assessed as change in body weight at 300 ug/kg, iv; assay type: organism-based; settings: in vivo, 0.3 mg/kg
Procedure, shortened: (§2)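 Female nu/nu-BALB/c athymic nude mice bearing subcutaneous flank HCT 116 xenografts (10⁷ cells), dosed once intravenously at 300 μg/kg in 1% DMSO/saline once tumours reached 50-100 mm³; vehicle-only controls. Tumours measured by calliper 3 times a week (width² × length/2), expressed as volume relative to day 1. Body weight monitored daily over 12 days as % change from day 1.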

HCT-116 = assay: Antitumor activity against human HCT116 cells xenografted in nu/nu BALB/c mouse assessed as delay in tumor growth at 300 ug/kg, iv; assay type: functional, cell-based; procedure, shortened: as §2

Structure (SMILES)	IC50 (K562)	GI50 [1]	TGI [1]	CC50 [1]	ΔTm (Calf thymus DNA [2])	ΔTm (Calf thymus DNA [3])	Activity (Mus musculus)	Activity (HCT-116)
COc1cc2c(cc1OC)C(=O)N1C=C(c3ccc4c(c3)OCO4)C[C@H]1C=N2	0.47 nM	2 nM	30 nM	3630 nM	10.3 °C	10.3 °C		
COc1cc2c(cc1OC)C(=O)N1C=C(c3ccc(C#N)cc3)C[C@H]1C=N2	19.8 nM	3 nM	150 nM	7410 nM	10.9 °C	11 °C		
COc1cc2c(cc1OC)C(=O)N1C=C(c3ccc(-c4ccccc4)cc3)C[C@H]1C=N2	19.6 nM	8 nM	90 nM	3630 nM	8.1 °C	8.4 °C		
CO[C@H]1Nc2c(ccc(C)c2O)C(=O)N2C=C(/C=C/C(N)=O)C[C@@H]12 [ANTHRAMYCIN METHYL ETHER]	8 nM	13 nM	1580 nM	24500 nM	11.2 °C	13 °C		
COc1cc2c(cc1OC)C(=O)N1C=C(c3ccc4ncccc4c3)C[C@H]1C=N2	1.4 nM	0.4 nM	4 nM	190 nM	19.9 °C	20.5 °C	Non-toxic	Active
COc1cc2c(cc1OC)C(=O)N1C=C(c3ccc(N(C)C)cc3)C[C@H]1C=N2	32.1 nM	3 nM	40 nM	3230 nM	7.6 °C	8 °C		
COc1cc2c(cc1OC)C(=O)N1C=C(c3ccc(Oc4ccccc4)cc3)C[C@H]1C=N2	51.1 nM	3 nM	30 nM	1260 nM	11.9 °C	12.1 °C		
COc1ccc(C2=CN3C(=O)c4cc(OC)c(OC)cc4N=C[C@@H]3C2)cc1	4.9 nM	1 nM	150 nM	910 nM	10.5 °C	10.6 °C		
COc1cc2c(cc1OC)C(=O)N1C=C(c3ccc(C)cc3)C[C@H]1C=N2	0.28 nM	2 nM	180 nM	8900 nM	9.8 °C	10.1 °C		
COc1cc2c(cc1OC)C(=O)N1C=C(c3ccccc3C)C[C@H]1C=N2	9.3 nM	12 nM	250 nM	10700 nM	6.8 °C	6.9 °C		
COc1cc2c(cc1OC)C(=O)N1C=C(c3ccc(Cl)cc3)C[C@H]1C=N2	31.3 nM	2 nM	70 nM	4470 nM	9.9 °C	10.2 °C		
COc1cc2c(cc1OC)C(=O)N1C=C(c3ccc(C(C)(C)C)cc3)C[C@H]1C=N2	47.8 nM	2 nM	50 nM	1940 nM	9 °C	9.2 °C		
COc1cc2c(cc1OC)C(=O)N1C=C(c3ccc(C(F)(F)F)cc3)C[C@H]1C=N2	24.3 nM	4 nM	30 nM	1660 nM	11.7 °C	11.9 °C		
COc1cc2c(cc1OC)C(=O)N1C=C(c3cnc4ccccc4c3)C[C@H]1C=N2	8.9 nM	0.1 nM	1 nM	180 nM	18.1 °C	18.2 °C		
COc1cc2c(cc1OC)C(=O)N1C=C(c3ccc(C=O)cc3)C[C@H]1C=N2	26.3 nM	9 nM	160 nM	15100 nM	10.6 °C	10.8 °C		
COc1cc2c(cc1OC)C(=O)N1C=C(c3ccc(N)cc3)C[C@H]1C=N2	14 nM	2 nM	30 nM	4790 nM	6.2 °C	6.5 °C		

Structure (SMILES)	IC50 (K562)	GI50 [1]	TGI [1]	CC50 [1]	ΔTm (Calf thymus DNA [2])	ΔTm (Calf thymus DNA [3])	Activity (Mus musculus)	Activity (HCT-116)
COc1cccc(C2=CN3C(=O)c4cc(OC)c(OC)cc4N=C[C@@H]3C2)c1	0.45 nM	11 nM	60 nM	4070 nM	10.1 °C	10.2 °C		
CCc1ccc(C2=CN3C(=O)c4cc(OC)c(OC)cc4N=C[C@@H]3C2)cc1	79.5 nM	1 nM	70 nM	4170 nM	9.4 °C	9.7 °C		
COc1cc2c(cc1OC)C(=O)N1C=C(c3cccs3)C[C@H]1C=N2	1.1 nM	10 nM	150 nM	740 nM	12.7 °C	13 °C		
COc1cc2c(cc1OC)C(=O)N1C=C(c3ccc(C(C)C)cc3)C[C@H]1C=N2	115 nM	4 nM	60 nM	4460 nM	6.7 °C	6.9 °C		
C/C=C/C1=CN2C(=O)c3cc(O[C@@H]4O[C@@H](C)[C@H](NC)[C@@](C)(O)[C@H]4O)c(C)c(O)c3N[C@H](O)[C@@H]2C1 [SIBIROMYCIN]	1.4 nM	33 nM	850 nM	16700 nM	16 °C	16.3 °C		
COc1cc2c(cc1OC)C(=O)N1C=C(c3ccc4ccccc4c3)C[C@H]1C=N2	45.4 nM	0.6 nM	15 nM	400 nM	15.4 °C	15.7 °C		
COc1cc2c(cc1OC)C(=O)N1C=C(c3ccc(SC)cc3)C[C@H]1C=N2	19 nM	5 nM	20 nM	1440 nM	10.5 °C	10.7 °C		
COc1cc2c(cc1OC)C(=O)N1C=C(c3ccc4ccc5cccc6ccc3c4c56)C[C@H]1C=N2	86.2 nM	398 nM	1440 nM	10700 nM				
COc1cc2c(cc1OC)C(=O)N1C=C(/C=C/c3ccccc3)C[C@H]1C=N2	0.1 nM	4 nM	20 nM	1580 nM				
COc1cc2c(cc1OC)C(=O)N1C=C(/C=C/c3ccc(C(F)(F)F)cc3)C[C@H]1C=N2	31.2 nM	3 nM	20 nM	1100 nM				
COc1cc2c(cc1OC)C(=O)N1C=C(c3ccc(C(N)=O)cc3)C[C@H]1C=N2	15.6 nM	9 nM	460 nM	13800 nM				
COc1cc2c(cc1OC)C(=O)N1C=C(c3ccccc3)C[C@H]1C=N2	2.5 nM	2 nM	40 nM	5130 nM	10.6 °C	10.8 °C		
COc1cc2c(cc1OC)C(=O)N1C=C(c3c(C)cccc3C)C[C@H]1C=N2	> 1000 nM	851 nM	3460 nM	20900 nM	0.5 °C	0.5 °C		
COc1cc2c(cc1OC)C(=O)N1C=C(c3ccc(F)cc3)C[C@H]1C=N2	1.6 nM	2 nM	120 nM	11200 nM	10.4 °C	10.6 °C		
C=Cc1ccc(C2=CN3C(=O)c4cc(OC)c(OC)cc4N=C[C@@H]3C2)cc1	69 nM	5 nM	10 nM	620 nM	9 °C	9.2 °C		
